Measurements reported in ChEMBL document CHEMBL1127343, “"Glycylcyclines". 3. 9-Aminodoxycyclinecarboxamides” (1994).
Values after ≈ are worked out from the molar mass of the structure shown.

Columns and labels:
Format in all cases: functional
Escherichia coli [1] = experiment: In vitro antibacterial activity was measured on gram negative bacteria Escherichia coli UBMS 90-5 sensitive cell lines
In short: (§1)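 MIC by agar dilution on Mueller-Hinton II agar; inoculum (1–5) × 10^5 CFU/mL; antibiotic range 32–0.004 μg/mL; plates incubated 18 h at 35 °C in forced-air incubator. MIC taken as lowest concentration inhibiting growth. Tetracycline, minocycline and doxycycline run as standards in each assay.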

Staphylococcus aureus [2] = experiment: In vitro antibacterial activity was measured on gram positive bacteria Staphylococcus aureus UBMS 88-7 tet-k(efflux resistance) cell lines
Staphylococcus aureus [3] = experiment: In vitro antibacterial activity was measured on gram positive bacteria Staphylococcus aureus smith cell lines; in short: as §1
Staphylococcus aureus [4] = experiment: In vitro antibacterial activity was measured on gram positive bacteria Staphylococcus aureus UBMS 90-1 tet-M (ribosomal protection) cell lines; in short: as §1
Escherichia coli [5] = experiment: In vitro antibacterial activity was measured on gram negative bacteria Escherichia coli UBMS 90-4 tet-M (ribosomal protection) cell lines
In short: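 Agar dilution MIC on Mueller-Hinton II agar. Inoculum (1–5) × 10^5 CFU/mL, drug range 32–0.004 μg/mL. Plates incubated 18 h at 35 °C in a forced-air incubator. MIC is the lowest concentration that inhibits growth. The strain panel covered tetracycline-sensitive and -resistant strains. Tetracycline, minocycline and doxycycline were run as standards in each assay.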

Staphylococcus aureus [6] = experiment: In vitro antibacterial activity was measured on gram positive bacteria Staphylococcus aureus UBMS 90-3 sensitive cell lines; in short: as §1
Escherichia coli [7] = experiment: In vitro antibacterial activity was measured on gram negative bacteria Escherichia coli J3272 tet-C(efflux resistance) cell lines
Escherichia coli [8] = experiment: In vitro antibacterial activity was measured on gram negative bacteria Escherichia coli PRP-1 tet-a(efflux resistance) cell lines
Escherichia coli [9] = experiment: In vitro antibacterial activity was measured on gram negative bacteria Escherichia coli UBMS 88-1 tet-B(efflux resistance) cell lines
Escherichia coli [10] = experiment: In vitro antibacterial activity was measured on gram negative bacteria Escherichia coli J3272 tet-D(efflux resistance) cell lines

Row | Compound | MIC (Escherichia coli [1]) | MIC (Staphylococcus aureus [2]) | MIC (Staphylococcus aureus [3]) | MIC (Staphylococcus aureus [4]) | MIC (Escherichia coli [5]) | MIC (Staphylococcus aureus [6]) | MIC (Escherichia coli [7]) | MIC (Escherichia coli [8]) | MIC (Escherichia coli [9]) | MIC (Escherichia coli [10])
1 | C[C@H](N)C(=O)Nc1ccc2c(c1O)C(=O)C1=C(O)[C@]3(O)C(O)=C(C(N)=O)C(=O)[C@@H](N(C)C)C3[C@@H](O)C1[C@H]2C (stereo not given in full) | 8 µg/mL (≈ 15.1 µM) | > 32 µg/mL | 2 µg/mL (≈ 3.77 µM) | 8 µg/mL (≈ 15.1 µM) | 8 µg/mL (≈ 15.1 µM) | 2 µg/mL (≈ 3.77 µM) | > 32 µg/mL | > 32 µg/mL | 16 µg/mL (≈ 30.2 µM) | 
2 | CN[C@@H](CC(C)C)C(=O)Nc1ccc2c(c1O)C(=O)C1=C(O)[C@]3(O)C(O)=C(C(N)=O)C(=O)[C@@H](N(C)C)C3[C@@H](O)C1[C@H]2C (stereo not given in full) | 4 µg/mL (≈ 6.82 µM) |  | 2 µg/mL (≈ 3.41 µM) | 2 µg/mL (≈ 3.41 µM) | 4 µg/mL (≈ 6.82 µM) | 1 µg/mL (≈ 1.7 µM) | 8 µg/mL (≈ 13.6 µM) | 16 µg/mL (≈ 27.3 µM) | 8 µg/mL (≈ 13.6 µM) | 2 µg/mL (≈ 3.41 µM)
3 | CC(C)C[C@H](N)C(=O)Nc1ccc2c(c1O)C(=O)C1=C(O)[C@]3(O)C(O)=C(C(N)=O)C(=O)[C@@H](N(C)C)C3CC1C2 (stereo not given in full) | 2 µg/mL (≈ 3.69 µM) |  | 2 µg/mL (≈ 3.69 µM) | 1 µg/mL (≈ 1.84 µM) | 2 µg/mL (≈ 3.69 µM) | 1 µg/mL (≈ 1.84 µM) | 4 µg/mL (≈ 7.37 µM) | 4 µg/mL (≈ 7.37 µM) | 4 µg/mL (≈ 7.37 µM) | 1 µg/mL (≈ 1.84 µM)
4 | CC(C)C[C@H](N)C(=O)Nc1ccc2c(c1O)C(=O)C1=C(O)[C@]3(O)C(O)=C(C(N)=O)C(=O)[C@@H](N(C)C)C3[C@@H](O)C1[C@H]2C (stereo not given in full) | 1 µg/mL (≈ 1.75 µM) | 2 µg/mL (≈ 3.49 µM) | 0.5 µg/mL (≈ 0.873 µM) | 1 µg/mL (≈ 1.75 µM) | 1 µg/mL (≈ 1.75 µM) | 0.5 µg/mL (≈ 0.873 µM) | 4 µg/mL (≈ 6.99 µM) | 16 µg/mL (≈ 27.9 µM) | 2 µg/mL (≈ 3.49 µM) | 
5 | CC(C)[C@H](N)C(=O)Nc1ccc2c(c1O)C(=O)C1=C(O)[C@]3(O)C(O)=C(C(N)=O)C(=O)[C@@H](N(C)C)C3[C@@H](O)C1[C@H]2C (stereo not given in full) | 2 µg/mL (≈ 3.58 µM) | 8 µg/mL (≈ 14.3 µM) | 1 µg/mL (≈ 1.79 µM) | 2 µg/mL (≈ 3.58 µM) | 2 µg/mL (≈ 3.58 µM) | 0.5 µg/mL (≈ 0.895 µM) | 8 µg/mL (≈ 14.3 µM) | 32 µg/mL (≈ 57.3 µM) | 4 µg/mL (≈ 7.16 µM) | 1 µg/mL (≈ 1.79 µM)
6 | C[C@H]1c2ccc(NC(=O)[C@@H](N)Cc3ccccc3)c(O)c2C(=O)C2=C(O)[C@]3(O)C(O)=C(C(N)=O)C(=O)[C@@H](N(C)C)C3[C@@H](O)C21 (stereo not given in full) | 4 µg/mL (≈ 6.59 µM) | 4 µg/mL (≈ 6.59 µM) | 0.25 µg/mL (≈ 0.412 µM) | 1 µg/mL (≈ 1.65 µM) | 2 µg/mL (≈ 3.3 µM) | 0.5 µg/mL (≈ 0.824 µM) |  | 8 µg/mL (≈ 13.2 µM) |  | 1 µg/mL (≈ 1.65 µM)
7 | C[C@H]1c2ccc(NC(=O)[C@@H](N)Cc3ccc(O)cc3)c(O)c2C(=O)C2=C(O)[C@]3(O)C(O)=C(C(N)=O)C(=O)[C@@H](N(C)C)C3[C@@H](O)C21 (stereo not given in full) | 8 µg/mL (≈ 12.8 µM) | 32 µg/mL (≈ 51.4 µM) | 1 µg/mL (≈ 1.61 µM) | 4 µg/mL (≈ 6.42 µM) | 8 µg/mL (≈ 12.8 µM) | 0.5 µg/mL (≈ 0.803 µM) | 16 µg/mL (≈ 25.7 µM) | 32 µg/mL (≈ 51.4 µM) | 16 µg/mL (≈ 25.7 µM) | 
8 | CN(C)CC(=O)Nc1cc(N(C)C)c2c(c1O)C(=O)C1=C(O)[C@]3(O)C(O)=C(C(N)=O)C(=O)[C@@H](N(C)C)[C@@H]3CC1C2 (stereo not given in full) | 0.25 µg/mL (≈ 0.448 µM) | 2 µg/mL (≈ 3.59 µM) | 0.25 µg/mL (≈ 0.448 µM) | 0.5 µg/mL (≈ 0.897 µM) | 0.25 µg/mL (≈ 0.448 µM) | 0.25 µg/mL (≈ 0.448 µM) | 2 µg/mL (≈ 3.59 µM) | 2 µg/mL (≈ 3.59 µM) | 0.5 µg/mL (≈ 0.897 µM) | 
9 | C[C@H]1c2ccc(NC(=O)CN(C)C)c(O)c2C(=O)C2=C(O)[C@]3(O)C(O)=C(C(N)=O)C(=O)[C@@H](N(C)C)C3[C@@H](O)C21 (stereo not given in full) | 0.5 µg/mL (≈ 0.918 µM) | 4 µg/mL (≈ 7.35 µM) | 0.25 µg/mL (≈ 0.459 µM) | 0.5 µg/mL (≈ 0.918 µM) | 0.25 µg/mL (≈ 0.459 µM) | 0.12 µg/mL (≈ 0.22 µM) | 8 µg/mL (≈ 14.7 µM) | 2 µg/mL (≈ 3.67 µM) | 1 µg/mL (≈ 1.84 µM) | 
10 | CN(C)CC(=O)Nc1ccc2c(c1O)C(=O)C1=C(O)[C@]3(O)C(O)=C(C(N)=O)C(=O)[C@@H](N(C)C)[C@@H]3CC1C2 (stereo not given in full) | 0.25 µg/mL (≈ 0.486 µM) | 1 µg/mL (≈ 1.94 µM) | 0.12 µg/mL (≈ 0.233 µM) | 0.25 µg/mL (≈ 0.486 µM) | 0.25 µg/mL (≈ 0.486 µM) | 0.12 µg/mL (≈ 0.233 µM) | 2 µg/mL (≈ 3.89 µM) | 2 µg/mL (≈ 3.89 µM) | 1 µg/mL (≈ 1.94 µM) | 
11 | C[C@H]1c2ccc(NC(=O)[C@@H]3CCCN3)c(O)c2C(=O)C2=C(O)[C@]3(O)C(O)=C(C(N)=O)C(=O)[C@@H](N(C)C)C3[C@@H](O)C21 (stereo not given in full) | 2 µg/mL (≈ 3.59 µM) |  | 2 µg/mL (≈ 3.59 µM) | 4 µg/mL (≈ 7.19 µM) | 2 µg/mL (≈ 3.59 µM) | 1 µg/mL (≈ 1.8 µM) | 8 µg/mL (≈ 14.4 µM) | 16 µg/mL (≈ 28.7 µM) | 4 µg/mL (≈ 7.19 µM) | 1 µg/mL (≈ 1.8 µM)
12 | CC[C@H](C)[C@H](N)C(=O)Nc1ccc2c(c1O)C(=O)C1=C(O)[C@]3(O)C(O)=C(C(N)=O)C(=O)[C@@H](N(C)C)C3[C@@H](O)C1[C@H]2C (stereo not given in full) | 1 µg/mL (≈ 1.75 µM) | 2 µg/mL (≈ 3.49 µM) | 1 µg/mL (≈ 1.75 µM) | 1 µg/mL (≈ 1.75 µM) | 1 µg/mL (≈ 1.75 µM) | 0.25 µg/mL (≈ 0.437 µM) | 4 µg/mL (≈ 6.99 µM) | 16 µg/mL (≈ 27.9 µM) | 2 µg/mL (≈ 3.49 µM) | 0.5 µg/mL (≈ 0.873 µM)
13 | C[C@H]1c2ccc(NC(=O)CNC(C)(C)C)c(O)c2C(=O)C2=C(O)[C@]3(O)C(O)=C(C(N)=O)C(=O)[C@@H](N(C)C)C3[C@@H](O)C21 (stereo not given in full) | 0.5 µg/mL (≈ 0.873 µM) | 2 µg/mL (≈ 3.49 µM) | 0.5 µg/mL (≈ 0.873 µM) | 1 µg/mL (≈ 1.75 µM) | 0.5 µg/mL (≈ 0.873 µM) | 0.25 µg/mL (≈ 0.437 µM) | 1 µg/mL (≈ 1.75 µM) | 1 µg/mL (≈ 1.75 µM) | 1 µg/mL (≈ 1.75 µM) | 
14 | C[C@H]1c2ccc(NC(=O)[C@H](N)Cc3ccccc3)c(O)c2C(=O)C2=C(O)[C@]3(O)C(O)=C(C(N)=O)C(=O)[C@@H](N(C)C)C3[C@@H](O)C21 (stereo not given in full) | 4 µg/mL (≈ 6.59 µM) | 16 µg/mL (≈ 26.4 µM) | 0.5 µg/mL (≈ 0.824 µM) | 8 µg/mL (≈ 13.2 µM) | 2 µg/mL (≈ 3.3 µM) | 1 µg/mL (≈ 1.65 µM) |  | 16 µg/mL (≈ 26.4 µM) |  | 1 µg/mL (≈ 1.65 µM)
15 | C[C@H]1c2ccc(NC(=O)[C@@H](N)CC3CCCCC3)c(O)c2C(=O)C2=C(O)[C@]3(O)C(O)=C(C(N)=O)C(=O)[C@@H](N(C)C)C3[C@@H](O)C21 (stereo not given in full) | 4 µg/mL (≈ 6.53 µM) | 2 µg/mL (≈ 3.26 µM) | 1 µg/mL (≈ 1.63 µM) | 8 µg/mL (≈ 13.1 µM) | 4 µg/mL (≈ 6.53 µM) | 0.5 µg/mL (≈ 0.816 µM) | 8 µg/mL (≈ 13.1 µM) | 8 µg/mL (≈ 13.1 µM) | 8 µg/mL (≈ 13.1 µM) | 2 µg/mL (≈ 3.26 µM)
16 | CCN(CC)CC(=O)Nc1ccc2c(c1O)C(=O)C1=C(O)[C@]3(O)C(O)=C(C(N)=O)C(=O)[C@@H](N(C)C)C3[C@@H](O)C1[C@H]2C (stereo not given in full) | 0.5 µg/mL (≈ 0.873 µM) | 1 µg/mL (≈ 1.75 µM) | 0.25 µg/mL (≈ 0.437 µM) | 2 µg/mL (≈ 3.49 µM) | 0.5 µg/mL (≈ 0.873 µM) | 0.12 µg/mL (≈ 0.21 µM) | 2 µg/mL (≈ 3.49 µM) | 4 µg/mL (≈ 6.99 µM) | 1 µg/mL (≈ 1.75 µM) | 
